Assay results: ChEMBL document CHEMBL1122582, “Pyridonecarboxylic acids as antibacterial agents. 2. Synthesis and structure-activity relationships of 1,6,7-trisubstituted 1,4-dihydro-4-oxo-1,8-naphthyridine-3-carboxylic acids, including enoxacin, a new antibacterial agent” (J Med Chem, 1984)
≈ marks a conversion by molar mass, not a printed value.

Columns and labels:
Format in all cases: functional
Staphylococcus aureus [1] = assay: Antibacterial activity against Staphylococcus aureus 209PJC-1
In short: (§1)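 Twofold agar dilution on Mueller-Hinton agar (pH 7.4). Inocula of approximately 10⁶ colony-forming units; growth read after 20-h incubation at 37 °C. MIC is given in micrograms per milliliter.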

Pseudomonas aeruginosa [2] = assay: Antibacterial activity against Pseudomonas aeruginosa Tsuchijima; in short: as §1
Escherichia coli [3] = assay: Antibacterial activity against Escherichia coli NIHJ JC-2; in short: as §1
Escherichia coli [4] = assay: Median effective dose against Escherichia coli P-5101 causing systemic infections.
In short: (§2)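 Male Std-ddY mice (20 ± 2 g), groups of 10 or more, infected ip with E. coli P-5101 (9×10^6 cells). Compounds were suspended in 0.2% sodium carboxymethylcellulose and dosed orally at 0 and 6 h postinfection. Survival was scored after 1 week and the ED50 derived in mg/kg.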

Staphylococcus aureus [5] = assay: Median effective dose against Staphylococcus aureus 50774 causing systemic infections
In short: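 Systemic infection given iv with S. aureus 50774 (5×10^8 cells) to male Std-ddY mice (20 ± 2 g), 10 or more per group. Oral dosing of compound suspended in 0.2% sodium carboxymethylcellulose at 0 and 6 h postinfection. ED50 in mg/kg from survival scored after 2 weeks.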

Pseudomonas aeruginosa [6] = assay: Median effective dose against Pseudomonas aeruginosa 12 causing systemic infections
In short: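 Male Std-ddY mice (20 ± 2 g), groups of 10 or more, infected ip with P. aeruginosa 12 (4×10^3 cells). Compounds were suspended in 0.2% sodium carboxymethylcellulose and given orally at 0 and 6 h postinfection. Survival was scored after 1 week and the ED50 derived in mg/kg.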

Escherichia coli [7] = assay: Median effective dose against Escherichia coli P-5101 causing systemic infections; in short: as §2

Row | Structure (SMILES) | MIC (Staphylococcus aureus [1]) [µg/mL] | MIC (Pseudomonas aeruginosa [2]) [µg/mL] | MIC (Escherichia coli [3]) [µg/mL] | ED50 (Escherichia coli [4]) [mg/kg] | ED50 (Staphylococcus aureus [5]) [mg/kg] | ED50 (Pseudomonas aeruginosa [6]) [mg/kg] | ED50 (Escherichia coli [7]) [mg/kg]
1 | CCn1cc(C(=O)O)c(=O)c2cc(F)c(N3CCCNCC3)nc21 | 1.56 (≈ 4.67 µM) | 1.56 (≈ 4.67 µM) | 0.78 (≈ 2.33 µM) | – | – | – | –
2 | CCn1cc(C(=O)O)c(=O)c2cc(Cl)c(N3CCCC3)nc21 | 12.5 (≈ 38.8 µM) | > 100 | > 100 | – | – | – | –
3 | CCn1cc(C(=O)O)c(=O)c2cc([N+](=O)[O-])c(N3CCCC3)nc21 | 25 (≈ 75.2 µM) | > 100 | 100 (≈ 301 µM) | – | – | – | –
4 | CCCCN1CCN(c2nc3c(cc2F)c(=O)c(C(=O)O)cn3CC)CC1 | 3.13 (≈ 8.31 µM) | 25 (≈ 66.4 µM) | 3.13 (≈ 8.31 µM) | – | – | – | –
5 | CCn1cc(C(=O)O)c(=O)c2cc(F)c(N3CCCC3)nc21 | 0.39 (≈ 1.28 µM) | 3.13 (≈ 10.3 µM) | 1.56 (≈ 5.11 µM) | – | – | – | –
6 | CCC(C)N1CCN(c2nc3c(cc2F)c(=O)c(C(=O)O)cn3CC)CC1 (configuration not stated) | 1.56 (≈ 4.14 µM) | 25 (≈ 66.4 µM) | 3.13 (≈ 8.31 µM) | – | – | – | –
7 | CCn1cc(C(=O)O)c(=O)c2ccc(N3CCN(C)CC3)nc21 | 25 (≈ 79 µM) | 25 (≈ 79 µM) | 6.25 (≈ 19.8 µM) | – | – | – | –
8 | CCn1cc(C(=O)O)c(=O)c2cc(F)c(N3CCOCC3)nc21 | 1.56 (≈ 4.86 µM) | 6.25 (≈ 19.5 µM) | 3.13 (≈ 9.74 µM) | – | – | – | –
9 | CCn1cc(C(=O)O)c(=O)c2cc(F)c(NCCN)nc21 | 25 (≈ 85 µM) | 50 (≈ 170 µM) | 6.25 (≈ 21.2 µM) | – | – | – | –
10 | CCn1cc(C(=O)O)c(=O)c2cc([N+](=O)[O-])c(N3CCN(C)CC3)nc21 | 12.5 (≈ 34.6 µM) | 50 (≈ 138 µM) | 3.13 (≈ 8.66 µM) | – | – | – | –
11 | CCN1CCN(c2nc3c(cc2F)c(=O)c(C(=O)O)cn3CC)CC1 | 0.78 (≈ 2.24 µM) | 3.13 (≈ 8.98 µM) | 0.78 (≈ 2.24 µM) | – | – | – | –
12 | CCn1cc(C(=O)O)c(=O)c2cc(F)c(N)nc21 | > 100 | 50 (≈ 199 µM) | 1.56 (≈ 6.21 µM) | – | – | – | –
13 | CCn1cc(C(=O)O)c(=O)c2cc(F)c(N3CCCCCCC3)nc21 | 12.5 (≈ 36 µM) | > 100 | 25 (≈ 72 µM) | – | – | – | –
14 | CCn1cc(C(=O)O)c(=O)c2cc(N)c(N3CCNCC3)nc21 | > 100 | 6.25 (≈ 19.7 µM) | 3.13 (≈ 9.86 µM) | – | – | – | –
15 | O=C(O)c1cn(CCF)c2nc(N3CCNCC3)c(F)cc2c1=O | 0.39 (≈ 1.15 µM) | 0.78 (≈ 2.31 µM) | 0.2 (≈ 0.591 µM) | – | – | – | –
16 | CCn1cc(C(=O)O)c(=O)c2cc(N)c(N3CCCC3)nc21 | > 100 | > 100 | > 100 | – | – | – | –
17 | CCn1cc(C(=O)O)c(=O)c2ccc(N3CCCC3)nc21 | 12.5 (≈ 43.5 µM) | > 100 | 25 (≈ 87 µM) | – | – | – | –
18 | CCn1cc(C(=O)O)c(=O)c2cc(C#N)c(N3CCCC3)nc21 | 3.13 (≈ 10 µM) | 25 (≈ 80 µM) | 12.5 (≈ 40 µM) | – | – | – | –
19 | CN1CCN(c2nc3c(cc2F)c(=O)c(C(=O)O)cn3CCF)CC1 | 0.78 (≈ 2.21 µM) | 1.56 (≈ 4.43 µM) | 0.2 (≈ 0.568 µM) | – | – | – | –
20 | CCn1cc(C(=O)O)c(=O)c2cc(F)c(N3CCCCC3)nc21 | 0.78 (≈ 2.44 µM) | 12.5 (≈ 39.1 µM) | 6.25 (≈ 19.6 µM) | – | – | – | –
21 | CCn1cc(C(=O)O)c(=O)c2cc(F)c(N3CCNC(=O)C3)nc21 | 6.25 (≈ 18.7 µM) | 12.5 (≈ 37.4 µM) | 0.78 (≈ 2.33 µM) | – | – | – | –
22 | CCn1cc(C(=O)O)c(=O)c2cc(Cl)c(N3CCN(C)CC3)nc21 | 6.25 (≈ 17.8 µM) | 12.5 (≈ 35.6 µM) | 1.56 (≈ 4.45 µM) | – | – | – | –
23 | CCn1cc(C(=O)O)c(=O)c2cc(C#N)c(N3CCNCC3)nc21 | 6.25 (≈ 19.1 µM) | 6.25 (≈ 19.1 µM) | 1.56 (≈ 4.77 µM) | – | – | – | –
24 | CCn1cc(C(=O)O)c(=O)c2cc(F)c(N3CCNCC3)nc21 [ENOXACIN] | 0.78 (≈ 2.44 µM) | 0.78 (≈ 2.44 µM) | 0.2 (≈ 0.624 µM) | – | – | – | –
25 | CCn1cc(C(=O)O)c(=O)c2ccc(C)nc21 [NALIDIXIC ACID] | – | 50 (≈ 215 µM) | 1.56 (≈ 6.72 µM) | – | – | – | –

Further lines, with some results ahead:

Row | MIC (Staphylococcus aureus [1]) [µg/mL] | MIC (Pseudomonas aeruginosa [2]) [µg/mL] | MIC (Escherichia coli [3]) [µg/mL] | Structure (SMILES) | ED50 (Escherichia coli [4]) [mg/kg] | ED50 (Staphylococcus aureus [5]) [mg/kg] | ED50 (Pseudomonas aeruginosa [6]) [mg/kg] | ED50 (Escherichia coli [7]) [mg/kg]
26 | 3.13 (≈ 9.39 µM) | 50 (≈ 150 µM) | 6.25 (≈ 18.7 µM) | CCn1cc(C(=O)O)c(=O)c2cc(F)c(N3CCCCCC3)nc21 | – | – | – | –
27 | 3.13 (≈ 9.42 µM) | 0.78 (≈ 2.35 µM) | 0.2 (≈ 0.602 µM) | C=Cn1cc(C(=O)O)c(=O)c2cc(F)c(N3CCN(C)CC3)nc21 | 1.1 | 10.5 | 3.7 | –
28 | 0.78 (≈ 1.9 µM) | 12.5 (≈ 30.5 µM) | 6.25 (≈ 15.2 µM) | CCn1cc(C(=O)O)c(=O)c2cc(F)c(N3CCN(Cc4ccccc4)CC3)nc21 | – | – | – | –
29 | 6.25 (≈ 15.8 µM) | > 100 | 12.5 (≈ 31.5 µM) | CCn1cc(C(=O)O)c(=O)c2cc(F)c(N3CCN(c4ccccc4)CC3)nc21 | – | – | – | –
30 | 25 (≈ 75.4 µM) | 12.5 (≈ 37.7 µM) | 1.56 (≈ 4.71 µM) | CCn1cc(C(=O)O)c(=O)c2cc(N)c(N3CCN(C)CC3)nc21 | – | – | – | –
31 | 6.25 (≈ 18.3 µM) | 6.25 (≈ 18.3 µM) | 0.78 (≈ 2.28 µM) | O=C(O)c1cn(C(F)F)c2nc(N3CCNCC3)c(F)cc2c1=O | – | – | – | –
32 | 1.56 (≈ 4.62 µM) | 12.5 (≈ 37.1 µM) | 3.13 (≈ 9.28 µM) | CCn1cc(C(=O)O)c(=O)c2cc(F)c(N3CCSCC3)nc21 | – | – | – | –
33 | 3.13 (≈ 8.99 µM) | 12.5 (≈ 35.9 µM) | 1.56 (≈ 4.48 µM) | CCn1cc(C(=O)O)c(=O)c2cc(F)c(N3CCN(C=O)CC3)nc21 | – | – | – | –
34 | 1.56 (≈ 4.3 µM) | 12.5 (≈ 34.5 µM) | 1.56 (≈ 4.3 µM) | CCCN1CCN(c2nc3c(cc2F)c(=O)c(C(=O)O)cn3CC)CC1 | – | – | – | –
35 | 12.5 (≈ 36.6 µM) | 12.5 (≈ 36.6 µM) | 1.56 (≈ 4.57 µM) | CCn1cc(C(=O)O)c(=O)c2cc(C#N)c(N3CCN(C)CC3)nc21 | – | – | – | –
36 | 3.13 (≈ 8.64 µM) | 50 (≈ 138 µM) | 3.13 (≈ 8.64 µM) | CCn1cc(C(=O)O)c(=O)c2cc(F)c(N3CCN(C(C)=O)CC3)nc21 | – | – | – | –
37 | 6.25 (≈ 18 µM) | 25 (≈ 72 µM) | 6.25 (≈ 18 µM) | CCn1cc(C(=O)O)c(=O)c2cc([N+](=O)[O-])c(N3CCNCC3)nc21 | – | – | – | –
38 | 6.25 (≈ 20.6 µM) | 6.25 (≈ 20.6 µM) | – | CCn1cc(C(=O)O)c(=O)c2cnc(N3CCNCC3)nc21 [PIPEMIDIC ACID] | – | – | 70.8 | 12.8
